Screening results from PubChem BioAssay.
bovine MsrA act: activators of bovine methionine sulfoxide reductase A; purified bovine MsrA, absorbance read-out; activation, % at 10.6 µM; hit rate 0.3% among 360,000; AID 602163; in the data active means activation above about 7.5%;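 further: 0% = vehicle and 100% = reference activator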
UCH37 DUB inh: blocks the human deubiquitinase UCH37; purified proteasome/UCH37, Ub-AMC cleavage fluorescence; AID 588478; inhibition, % (no concentration beside the values); hit rate 0.33% among 330,000;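 active means mean inhibition over replicate wells above about 20%, limit read from the data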;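 further: 0% = compound-free wells with enzyme and 100% = wells lacking proteasome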
Target sequence (Q9Y5K5 whole entry, looked up): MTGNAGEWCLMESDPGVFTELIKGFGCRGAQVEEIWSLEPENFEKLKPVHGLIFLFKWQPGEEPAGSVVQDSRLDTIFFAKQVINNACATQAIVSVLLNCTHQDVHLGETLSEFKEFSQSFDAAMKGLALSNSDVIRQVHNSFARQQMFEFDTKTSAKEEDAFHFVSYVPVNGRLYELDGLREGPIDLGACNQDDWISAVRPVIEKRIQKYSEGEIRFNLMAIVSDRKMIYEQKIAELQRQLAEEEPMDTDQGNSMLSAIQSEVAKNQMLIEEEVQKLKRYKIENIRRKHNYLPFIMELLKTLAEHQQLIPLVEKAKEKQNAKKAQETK
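Schedule: 30 min plus 25 min, room temperature / Material: human UCH37 within purified proteasomes / Technique: AMC fluorescence intensity at 355/460 nm / Buffer or medium: pH 7.4 Tris-HCl (50 mM) with ovalbumin, ATP-MgCl2, DTT / Controls: wells without proteasome as full block, compound-free enzyme plus substrate as uninhibited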
MsrA inhibitor: inhibits bovine methionine sulfoxide reductase A | inhibition, % at 15.5 µM | hit rate 0.75% among 360,000 | purified bovine MsrA, absorbance read-out; in the data active means inhibition above about 4.5%;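 further: 0% = vehicle wells with enzyme and 100% = reference inhibitor wells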
aDG glyco act: alpha-DG glycosylation activation; Pro5-aDG cells, alpha-DG glycosylation AlphaScreen (IIH6); 0% Pro5, 100% B10-LARGE cell signal; activation, % at 10 µM; hit rate 0.22% among 360,000;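 active means activation of at least 8% versus controls, or a plate z-score of at least 8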;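 further: Pro5 are CHO cells carrying HIG-tagged alpha-DG that lacks glycosylation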
Vif imaging: HIV Vif inhibition. hit rate 0.35% among 340,000. HEK293T cells, Vif self-association by quenched fluorescence, imaging, 24 h. inhibition, % at 7.49 µM. AID 602346; in the data active means inhibition above about 50%, passing the limit was not always enough
N-glyco inh: blocks N-linked glycosylation in D54 reporter cells. D54 ERlucT glycosylation luciferase reporter, 24 h; percent of 100 nM tunicamycin response. reporter increase, % at 12.5 µM. hit rate 0.23% among 360,000;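 active means mean luciferase reporter signal, scaled so untreated is 0 and the glycosylation-blocking control 100, at or above a set limit in every replicate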;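 further: luciferase carries N-glycosylation sites so blocking glycosylation raises the light; 0% = median of neutral control wells and 100% = median of 100 nM tunicamycin wells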
* hit, by the source's call; i = inactive; ? = inconclusive; · = no result shown; ! = not active in a repeat. Sampled rows, rich in hits. Any-hit rate of the full collection: about 1.9%.

SMILES	bovine MsrA act	UCH37 DUB inh	MsrA inhibitor	aDG glyco act	Vif imaging	N-glyco inh
CN(C)c1ccc(C=NNC(=O)c2ccc3c(c2)OCCO3)cc1	·	-8.6	·	·	·	·
Cc1ncc(CO)c(CO)c1O	6.7	-3.0	0.2	0.0	8.0	2.3
O=C1CCCC2=C1C1(CCCCC1)N=C(Nc1nc3ccccc3o1)N2	-4.8	-8.9	-0.6	-0.1	-2.3	47.1*
Cc1ccc2nc(/C(C#N)=C/c3cn[nH]c3-c3ccc(F)cc3)[nH]c2c1	-2.5	-6.0	1.0	-0.2	-26.7	31.5*
Fc1c(F)c(-n2nnc3ccccc32)c(F)c(F)c1Cl	-2.0	1.7	-1.0	0.0	60.4*	-2.2
Cc1ccc(NC(=O)/C=C/C(=O)O)c(NC(=O)c2ccccc2)c1	-2.6	2.5	-1.4	0.1	52.8*	0.0
CCCCn1c(O)c(N=Nc2ccccc2O)c2ccccc21	-0.8	4.0	2.3	-0.2	144.5*	2.1
CCCCOc1ccc(C(=O)Nc2cc(C)c(OCC(=O)N3CCOCC3)c(C)c2)cc1	-7.3	3.5	-0.7	0.6	-7.0	-1.5
CC(=NNc1ccc(Cl)c(C(=O)O)c1)c1cc2ccccc2o1	·	18.1	·	·	·	·
Cc1ccc(S(=O)(=O)C(NC(=O)c2ccccc2)=C(Cl)Cl)cc1	0.0	0.8	-0.7	0.2	?	74.9*
COc1ccc(N(CC(=O)NN=Cc2cccc(OC)c2OC)S(=O)(=O)c2ccccc2)cc1	·	1.0	·	·	·	·
COc1ccc(C(C)=NN2C(C)CCCC2C)c(OC)c1 (stereo unspecified)	·	1.1	·	·	·	·
CCOC(=O)Nc1c2ccccc2nc2ccccc12	-2.1	i	0.9	0.9	-3.7	34.3*
O=C(CCN1CCN(c2ccccc2)CC1)NN=Cc1ccccc1OC(F)F	·	-11.2	·	·	·	·
Cc1c(C=O)c(Cl)n(C)c(=O)c1C#N	-1.6	21.3*	0.9	0.0	3.5	3.1
O=C(CNC(=O)c1cccs1)NN=Cc1ccccc1[N+](=O)[O-]	·	2.6	·	·	·	·
Cc1ccc(C(=O)NC(=C(Cl)Cl)S(=O)(=O)c2ccc(Cl)cc2)cc1	-9.9	3.4	-0.1	-0.2	9.8	53.9*
O=C(N/N=C/c1cccnc1)c1cc(-c2ccccc2OCc2ccccc2)n[nH]1	-2.4	·	1.6	-0.1	-3.3	40.9*
COc1cc(/C=C/c2[nH]c(=O)[nH]c(=O)c2[N+](=O)[O-])ccc1OCCC(C)C	-4.5	8.4	2.0	0.0	1.8	0.6
S=c1[nH]nc(-c2cccnc2)n1N=C/C=C/c1ccccc1	·	6.6	·	·	·	·
Cc1ccc(C(=O)N/C(=C/c2ccco2)C(=O)NCCc2c[nH]c3ccccc23)cc1	-3.8	1.6	0.8	-0.2	0.9	44.8*
Oc1ccc(C=NN2CCN(C3c4ccccc4-c4ccccc43)CC2)cc1	·	1.3	·	·	·	·
COc1ccc(OC)c(/C=C(\NC(=O)c2ccccc2)C(=O)NN=Cc2ccc(C)s2)c1	·	-31.5	·	·	·	·
COc1ccc(NC2=C(C)C(=O)CC2)cc1	-0.2	6.7	2.3	-0.5	20.5	31.7*
Cc1[nH]n(-c2ccccc2)c(=O)c1C=NNC(=O)c1cccc([N+](=O)[O-])c1	·	-0.1	·	·	·	·
SMILES	bovine MsrA act	UCH37 DUB inh	MsrA inhibitor	aDG glyco act	Vif imaging	N-glyco inh
Cc1ccc(-n2c(C)cc(C=c3sc4nc5ccccc5n4c3=O)c2C)cc1	·	-1.8	·	·	·	·
O=C(Nc1ncccc1O)c1ccc(NS(=O)(=O)c2ccc3[nH]c(=O)[nH]c3c2)cc1	-13.1	4.2	2.9	0.2	14.4	18.0
CC1=C(/C=C/C(C)=C/C=C/C(C)=C/C(=O)Nc2ccc(O)cc2)C(C)(C)CCC1	-2.9	·	1.5	-0.5	50.3*!	0.7
O=C(/C=C/Nc1ccccc1)c1ccccc1	3.6	-6.2	2.8	-0.1	-17.3	-18.7
CCOc1ncccc1C(=O)OCc1ccccc1	-8.6	0.3	1.4	0.2	51.2*	-3.3
C(=NNc1ccc2ccccc2n1)c1ccc2c(c1)OCCO2	·	-74.6	·	·	·	·
CC(CC(=O)Nc1ccc(Cl)cc1C(F)(F)F)=NNC(=O)c1ccccn1	·	-1.0	·	·	·	·
